Reference: ChEMBL document CHEMBL3112425, “Design, synthesis, and structure-activity relationship studies of a potent PACE4 inhibitor” (J Med Chem, 2014)
Peptide text beside a SMILES is read from it. * marks the point of attachment. X1 = N=C(N)NC/C=C/CN*

Key:
[1] = test system: DU-145; test: Cellular uptake in human DU145 cells after 1 hr by propidium iodide staining-based FACS analysis; type: ADME, cell-based; conditions: du-145, 1 h
Method in brief: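 FITC-βAla-labelled peptides at 10 μM were given to DU145 cells for 1 h in serum-free RPMI. Cells were collected, then washed twice with 0.05% trypsin (5 min, 37 °C) to strip membrane-bound peptide. Propidium iodide (10 μg/mL, 2 min) excluded damaged cells. FACS read 10 000 events/sample as geometric mean fluorescence, against untreated-cell autofluorescence.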

[2] = Acute toxicity in human DU145 cells assessed as cell death/lysis at 100 uM after 4 hrs by LDH assay; type: cell-based, DU-145; conditions: read-out: INH
Method in brief: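 DU145 cells (RPMI 1640, 5% FBS, 37 °C, 5% CO2) plated; 24 h later peptides added at 100 μM. After 4 h, release of lactate dehydrogenase into the medium was quantified enzymatically with a commercial LDH cytotoxicity kit as the measure of acute membrane damage/lysis.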

[3] = test system: LNCaP; test: Cytotoxicity against human LNCAP cells after 72 hrs by MTT assay; type: functional, cell-based
Method in brief: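 Prostate cancer cells were kept in RPMI 1640 at 37 °C, 5% CO2, with 5% FBS for DU145 and 10% FBS for LNCaP and PC3. After 24 h, medium was changed and peptides added at various concentrations, up to 350 μM. Viability was read by MTT after 72 h treatment. IC50 from dose–response curves, triplicate, mean ± SEM.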

[4] = target: T1, Proprotein convertase subtilisin/kexin type 7 (Homo sapiens, UniProt Q16549); test: Inhibition of human PC7 expressed in drosophila schneider 2 cells using pyroGlu-Arg-Thr-Lys-Arg-AMC as substrate after 1 hr
T1 sequence (Q16549 whole entry): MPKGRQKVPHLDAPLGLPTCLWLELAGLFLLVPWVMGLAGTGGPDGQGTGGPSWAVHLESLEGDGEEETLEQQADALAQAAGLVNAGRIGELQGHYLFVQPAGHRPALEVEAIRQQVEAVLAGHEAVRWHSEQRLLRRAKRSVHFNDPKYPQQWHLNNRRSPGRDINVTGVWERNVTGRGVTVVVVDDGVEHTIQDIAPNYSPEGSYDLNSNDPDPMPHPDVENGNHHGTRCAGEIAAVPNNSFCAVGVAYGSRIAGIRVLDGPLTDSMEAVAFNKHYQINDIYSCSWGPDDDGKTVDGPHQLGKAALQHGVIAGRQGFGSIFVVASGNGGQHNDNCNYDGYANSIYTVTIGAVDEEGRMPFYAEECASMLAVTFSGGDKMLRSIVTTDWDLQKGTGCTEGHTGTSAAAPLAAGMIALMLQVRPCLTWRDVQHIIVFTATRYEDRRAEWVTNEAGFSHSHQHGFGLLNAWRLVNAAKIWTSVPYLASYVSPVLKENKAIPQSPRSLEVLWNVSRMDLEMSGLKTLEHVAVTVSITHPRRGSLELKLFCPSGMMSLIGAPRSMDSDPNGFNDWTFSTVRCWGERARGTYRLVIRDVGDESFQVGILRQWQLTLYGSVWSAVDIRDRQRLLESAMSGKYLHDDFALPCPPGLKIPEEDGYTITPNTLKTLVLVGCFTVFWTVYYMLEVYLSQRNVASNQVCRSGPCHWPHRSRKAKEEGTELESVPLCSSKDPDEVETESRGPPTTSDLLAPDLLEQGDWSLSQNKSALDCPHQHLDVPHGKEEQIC
Method in brief: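 Human enzymes were expressed in Drosophila S2 cells and purified. Fluorogenic pyroGlu-RTKR-AMC was used at fixed concentration with varied inhibitor, 37 °C over 1 h. Buffers: furin, 100 mM Hepes pH 7.5, 1 mM CaCl2, 1 mM β-mercaptoethanol, 1.8 mg/mL BSA; PACE4 and PC7, 20 mM Bis-Tris pH 6.5, 1 mM CaCl2, 1.8 mg/mL BSA; PC2, same buffer at pH 5.7. Ki from IC50 (Cheng–Prusoff), or apparent Ki (Morrison) for tight binders. Triplicate, mean ± SD.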

CC(=O)N[C@@H](CC(C)C)C(=O)N[C@@H](CC(C)C)C(=O)N[C@@H](CC(C)C)C(=O)N[C@@H](CC(C)C)C(=O)N[C@@H](CCCNC(=N)N)C(=O)N[C@H](C(=O)N[C@@H](CCCCN)C(=O)NC/C=C/CNC(=N)N)C(C)C (Ac-LLLLRVK-X1)
Drug uptake [1]: Active
cytotoxicity at 4 h, 100 µM [2]: < 5%
IC50 [3]: 70 µM
Ki [4]: 0.072 µM
